# Reference: ChEMBL document CHEMBL3124872, “Discovery and early development of TMC647055, a non-nucleoside inhibitor of the hepatitis C virus NS5B polymerase” (J Med Chem, 2014)
# Calls of active or inactive are those of the source. The calls are words filed in the database; no cut-off is given here.
# Tests used:
# Hepatitis C virus [1] = experiment: Antiviral activity against Hepatitis C virus genotype 1b infected in human HuH7 cells after 72 hrs by luciferase reporter gene assay in presence of 40% human plasma relative to control; assay type: functional, Hepacivirus hominis, Huh-7
# Hepatitis C virus [2] = experiment: Antiviral activity against Hepatitis C virus genotype 1b infected in human HuH7 cells after 72 hrs by luciferase reporter gene assay; assay type: functional, organism-based, Hepacivirus hominis; details: Huh-7, 72 h
# [3] = Cytotoxicity against human MT4 cells; assay type: cell-based
# [4] = Cytotoxicity against human HuH7 cells; assay type: cell-based, Huh-7
# [5] = Binding affinity to His6-tagged Hepatitis C virus Con 1b NS5B delta21 RNA dependent RNA polymerase expressed in Escherichia coli Rosetta 2 (DE3) by surface plasmon resonance analysis; design: species or system Hepatitis C virus (isolate Con1)
# Method in brief: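 Surface plasmon resonance binding to NS5B polymerase of the stated genotype; association and dissociation rate constants measured, from which Kd and residence half-life were derived; median Kd reported.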
# [6] = Drug uptake in Sprague-Dawley rat liver at 10 mg/kg, po after 7 hrs; assay type: ADME, organism-based; design: dose 10 mg/kg, route oral; details: read-out: Drug uptake
# Hepatitis C virus [7] = experiment: Antiviral activity against Hepatitis C virus genotype 1b infected in human HuH7 assessed as suppression of formation of resistant colonies at 0.2 uM preincubated for 2 weeks followed by 3 week rebound phase by RT-PCR analysis; assay type: functional, organism-based; details: Hepacivirus hominis, Huh-7
# Method in brief: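 Colony formation test in Huh7-Luc replicon cells incubated for 2−3 weeks with inhibitor alone (0.20 μM), scored for formation of resistant colonies.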
# Hepatitis C virus [8] = experiment: Antiviral activity against Hepatitis C virus genotype 1b infected in human HuH7 assessed as rebound of replicon RNA at 0.25 uM preincubated for 2 weeks followed by 3 week rebound phase by RT-PCR analysis; assay type: functional, organism-based; details: Hepacivirus hominis, Huh-7
# Method in brief: (§1)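 Huh7-Luc replicon cells incubated 14 days with compound alone or in combination, followed by a 3-week rebound phase without inhibitor; replicon RNA followed for clearance and rebound.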
# Hepatitis C virus [9] = experiment: Antiviral activity against Hepatitis C virus genotype 1b infected in human HuH7 assessed as clearance of replicon cells at 0.25 uM preincubated for 2 weeks followed by 3 week rebound phase by RT-PCR analysis; assay type: functional, organism-based; details: Hepacivirus hominis, Huh-7; method in brief: as §1
# Hepatitis C virus [10] = experiment: Antiviral activity against Hepatitis C virus genotype 1b infected in human assessed as reduction in plasma HCV RNA level administered for 10 days measured on day 11; assay type: functional, organism-based; details: Hepacivirus hominis
# Method in brief: (§2)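 HCV genotype 1a- and 1b-infected patients received oral 1000 mg b.i.d. together with an NS3/4A protease inhibitor at 150 mg q.d. for 10 days. The read-out was the median decrease in plasma HCV RNA (log10 IU/mL) at day 11.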
# Hepatitis C virus [11] = experiment: Antiviral activity against Hepatitis C virus genotype 1a infected in human assessed as reduction in plasma HCV RNA level administered for 10 days measured on day 11; assay type: functional, organism-based; details: Hepacivirus hominis, subtype 1a; method in brief: as §2
# [12] = Drug metabolism in rat liver microsomes after 15 mins; assay type: ADME; details: read-out: Drug metabolism
# [13] = Oral bioavailability in Sprague-Dawley rat at 10 mg/kg; assay type: ADME, organism-based; details: in vivo
# [14] = Ratio of drug level in liver to plasma in Sprague-Dawley rat at 10 mg/kg, po after 7 hrs; assay type: ADME, organism-based; design: dose 10 mg/kg, route oral
# [15] = Plasma clearance in Sprague-Dawley rat at 2 mg/kg, iv and 10 mg/kg, po; assay type: ADME, organism-based
# [16] = Drug metabolism in human liver microsomes at 5 uM after 15 mins; assay type: ADME; details: read-out: Drug metabolism
# Method in brief: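 Stability in human liver microsomes: test compound at 5 μM, incubated 15 min; reported as percentage of compound metabolized.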
SMILES,fold change (FC) (Hepatitis C virus [1]),CC50 [3],CC50 [4],Kd [5],other results
COc1ccc2c(c1)[C@H]1C[C@@]13Cn1c-2c(C2CCCCC2)c2ccc(cc21)C(=O)NS(=O)(=O)N(C)CCOCCN(C)C3=O,10,> 25 µM,> 25 µM,–,EC50 (Hepatitis C virus [2]): 0.8 µM
COc1ccc2c(c1)C=C1Cn3c-2c(C2CCCCC2)c2ccc(cc23)C(=O)NS(=O)(=O)N(C)CCCCNC1=O,10,> 25 µM,> 25 µM,0.0071 µM,–
COc1ccc2c(c1)C=C1Cn3c-2c(C2CCCCC2)c2ccc(cc23)C(=O)NS(=O)(=O)N2CCN(CCNC1=O)CC2,10,> 25 µM,> 25 µM,0.025 µM,–
COc1ccc2c(c1)C=C1Cn3c-2c(C2CCCCC2)c2ccc(cc23)C(=O)NS(=O)(=O)NCCCCN(C)C1=O,10,> 25 µM,> 25 µM,0.015 µM,–
CN1CCOCCN(C)S(=O)(=O)NC(=O)c2ccc3c(C4CCCCC4)c4n(c3c2)CC(=Cc2cc(F)ccc2-4)C1=O,10,> 25 µM,> 25 µM,–,concentration at 7 h [6]: 6560 ng/g
CN1CCOCCN(C)S(=O)(=O)NC(=O)c2ccc3c(C4CCCCC4)c4n(c3c2)CC(=Cc2cc(Cl)ccc2-4)C1=O,10,> 25 µM,> 25 µM,0.0015 µM,–
COc1ccc2c(c1)C=C1Cn3c-2c(C2CCCCC2)c2ccc(cc23)C(=O)NS(=O)(=O)N(C)CCCCCNC1=O,10,> 25 µM,> 25 µM,0.0009 µM,concentration at 7 h [6]: 6320 ng/g
COc1ccc2c(O[C@@H]3C[C@H]4C(=O)N[C@]5(C(=O)NS(=O)(=O)C6CC6)C[C@H]5/C=C\CCCCN(C)C(=O)[C@@H]4C3)cc(-c3nc(C(C)C)cs3)nc2c1C,–,–,–,–,Activity (Hepatitis C virus [7]): inactive; Activity (Hepatitis C virus [8]): inactive; Activity (Hepatitis C virus [9]): inactive; Activity (Hepatitis C virus [10]): Active; Activity (Hepatitis C virus [11]): Active
COc1ccc2c(c1)C[C@@H]1Cn3c-2c(C2CCCCC2)c2ccc(cc23)C(=O)NS(=O)(=O)N(C)CCOCCN(C)C1=O,10,> 25 µM,> 25 µM,–,concentration at 7 h [6]: 898 ng/g
COc1ccc2c(c1)C=C1Cn3c-2c(C2CCCCC2)c2ccc(cc23)C(=O)NS(=O)(=O)N(C)CCCCCCN(C)C1=O,10,> 25 µM,> 25 µM,0.0008 µM,–
COc1ccc2c(c1)C=C1Cn3c-2c(C2CCCCC2)c2ccc(cc23)C(=O)NS(=O)(=O)N(C)CCCCN(C)C1=O,–,> 25 µM,> 25 µM,–,EC50 (Hepatitis C virus [2]): 0.075 µM
COc1ccc2c(c1)C=C1CN(C)CCCCN(C)S(=O)(=O)NC(=O)c3ccc4c(C5CCCCC5)c-2n(c4c3)C1,10,> 25 µM,> 25 µM,–,EC50 (Hepatitis C virus [2]): 2.34 µM
COc1ccc2c(c1)C=C1Cn3c-2c(C2CCCCC2)c2ccc(cc23)C(=O)NS(=O)(=O)N(C)CCCN(C)C1=O,10,> 25 µM,> 25 µM,0.007 µM,–
COc1ccc2c(c1)[C@@H]1C[C@]13Cn1c-2c(C2CCCCC2)c2ccc(cc21)C(=O)NS(=O)(=O)N(C)CCOCCN(C)C3=O,10,> 25 µM,> 25 µM,–,"metabolised at 0.25 h [12]: 70%; bioavailability [13]: 51%; Kp at 7 h [14]: 38; concentration at 7 h [6]: 3200 ng/g; clearance [15]: 86.7 mL/min/kg; metabolised at 0.25 h, 5 µM [16]: 95%; EC50 (Hepatitis C virus [2]): 0.04 µM"
COc1ccc2c(c1)C=C1Cn3c-2c(C2CCCCC2)c2ccc(cc23)C(=O)NS(=O)(=O)N(C)CCN2CCN(CC2)C1=O,10,> 25 µM,> 25 µM,–,concentration at 7 h [6]: 299 ng/g
COc1ccc2c(c1)C=C1Cn3c-2c(C2CCCCC2)c2ccc(cc23)C(=O)NS(=O)(=O)N(C)CCN(C)CCNC1=O,10,> 25 µM,> 25 µM,–,–
COc1ccc2c(c1)C[C@H]1Cn3c-2c(C2CCCCC2)c2ccc(cc23)C(=O)NS(=O)(=O)N(C)CCOCCN(C)C1=O,10,> 25 µM,> 25 µM,–,–
